# In ChEMBL document CHEMBL4373711, “Development of 3,5-Dinitrophenyl-Containing 1,2,4-Triazoles and Their Trifluoromethyl Analogues as Highly Efficient Antitubercular Agents Inhibiting Decaprenylphosphoryl-β-d-ribofuranose 2'-Oxidase” (J Med Chem, 2019):
# The source made the active and inactive calls. The rule behind the calls is not given here.
# Key:
# [1] = system: Mycobacterium tuberculosis; assay: Antimycobacterial activity against Mycobacterium tuberculosis H37Rv CNCTC My 331/88 after 14 days; format: functional; conditions: H37Rv CNCTC My 331/88, 336 h
# How it was run: (§1)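 M. tuberculosis strains (H37Rv and clinical MDR/XDR isolates) tested by microdilution in Šula's semisynthetic medium. Compounds were dissolved in DMSO and tested at 32 to 0.03 µM in twofold steps. Inoculum was a 1.0 McFarland suspension diluted 10-3. Plates were incubated at 37 °C and read at 14 and 21 days.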
# [2] = system: Mycobacterium tuberculosis; assay: Antimycobacterial activity against Mycobacterium tuberculosis H37Rv CNCTC My 331/88 after 21 days; format: functional; conditions: H37Rv CNCTC My 331/88, 504 h; how it was run: as §1
# Mycobacterium avium [3] = assay: Antimycobacterial activity against Mycobacterium avium CNCTC My 330/88 after 14 days; format: functional; conditions: CNCTC My 330/88, 336 h
# How it was run: (§2)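 M. avium was tested by microdilution in Šula's semisynthetic medium, with compounds dissolved in DMSO and serially diluted from 1000 down to 1. Inoculum was a 1.0 McFarland suspension diluted 10-5. Plates were incubated at 37 °C and read at 14 and 21 days. […] Isoniazid and rifampicin served as standards.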
# Mycobacterium avium [4] = assay: Antimycobacterial activity against Mycobacterium avium CNCTC My 330/88 after 21 days; format: functional; conditions: CNCTC My 330/88, 504 h; how it was run: as §2
# Mycobacterium kansasii [5] = assay: Antimycobacterial activity against Mycobacterium kansasii CNCTC My 235/80 after 7 days; format: functional; conditions: CNCTC My 235/80, 168 h
# How it was run: (§3)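 Microdilution in Šula's semisynthetic medium; compounds in DMSO at 32–0.03 µM. Inoculum from 1.0 McFarland suspension diluted 10-4. […] Isoniazid and rifampicin as reference drugs.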
# Mycobacterium kansasii [6] = assay: Antimycobacterial activity against Mycobacterium kansasii CNCTC My 235/80 after 14 days; format: functional; conditions: CNCTC My 235/80, 336 h; how it was run: as §3
# Mycobacterium kansasii [7] = assay: Antimycobacterial activity against Mycobacterium kansasii CNCTC My 235/80 after 21 days; format: functional; conditions: CNCTC My 235/80, 504 h; how it was run: as §3
# Mycobacterium kansasii [8] = assay: Antimycobacterial activity against Mycobacterium kansasii 6509/96 after 7 days; format: functional; conditions: 6509/96, 168 h; how it was run: as §3
# Mycobacterium kansasii [9] = assay: Antimycobacterial activity against Mycobacterium kansasii 6509/96 after 14 days; format: functional; conditions: 6509/96, 336 h; how it was run: as §3
# Mycobacterium kansasii [10] = assay: Antimycobacterial activity against Mycobacterium kansasii 6509/96 after 21 days; format: functional; conditions: 6509/96, 504 h; how it was run: as §3
# Staphylococcus aureus [11] = assay: Antibacterial activity against Staphylococcus aureus subsp. aureus ATCC 29213 CCM 4223 at highest concentration measured after 24 to 48 hrs by alamar blue dye based broth microdilution assay; format: functional, organism-based
# Staphylococcus aureus [12] = assay: Antibacterial activity against methicillin-resistant Staphylococcus aureus subsp. aureus ATCC 43300 CCM 4750 at highest concentration measured after 24 to 48 hrs by alamar blue dye based broth microdilution assay; format: functional, organism-based
# [13] = system: Staphylococcus epidermidis; assay: Antibacterial activity against Staphylococcus epidermidis at highest concentration measured after 24 to 48 hrs by alamar blue dye based broth microdilution assay; format: functional, organism-based
# Enterococcus faecalis = assay: Antibacterial activity against Enterococcus faecalis ATCC 29212 CCM 4224 at highest concentration measured after 24 to 48 hrs by alamar blue dye based broth microdilution assay; format: functional, organism-based
# Escherichia coli = assay: Antibacterial activity against Escherichia coli ATCC 25922 CCM 3954 at highest concentration measured after 24 to 48 hrs by alamar blue dye based broth microdilution assay; format: functional, organism-based
# Klebsiella pneumoniae = assay: Antibacterial activity against Klebsiella pneumoniae at highest concentration measured after 24 to 48 hrs by alamar blue dye based broth microdilution assay; format: functional, organism-based
# Serratia marcescens = assay: Antibacterial activity against Serratia marcescens at highest concentration measured after 24 to 48 hrs by alamar blue dye based broth microdilution assay; format: functional, organism-based
# Pseudomonas aeruginosa = assay: Antibacterial activity against Pseudomonas aeruginosa ATCC 27853 CCM 3955 at highest concentration measured after 24 to 48 hrs by alamar blue dye based broth microdilution assay; format: functional, organism-based
# Candida albicans = assay: Antifungal activity against Candida albicans ATCC 24433 CCM 8320 at highest concentration measured after 24 to 48 hrs by alamar blue dye based broth microdilution assay; format: functional, organism-based
# Pichia kudriavzevii = assay: Antifungal activity against Candida krusei ATCC 6258 CCM8271 at highest concentration measured after 24 to 48 hrs by alamar blue dye based broth microdilution assay; format: functional, organism-based
# Candida parapsilosis = assay: Antifungal activity against Candida parapsilosis ATCC 22019 CCM 8260 at highest concentration measured after 24 to 48 hrs by alamar blue dye based broth microdilution assay; format: functional, organism-based
# Candida tropicalis = assay: Antifungal activity against Candida tropicalis ATCC 750 CCM 8264 at highest concentration measured after 24 to 48 hrs by alamar blue dye based broth microdilution assay; format: functional, organism-based
# Aspergillus fumigatus = assay: Antifungal activity against Aspergillus fumigatus ATCC 204305 at highest concentration measured after 24 to 48 hrs by alamar blue dye based broth microdilution assay; format: functional, organism-based
# Aspergillus flavus = assay: Antifungal activity against Aspergillus flavus CCM 8363 at highest concentration measured after 24 to 48 hrs by alamar blue dye based broth microdilution assay; format: functional, organism-based
# Lichtheimia corymbifera = assay: Antifungal activity against Lichtheimia corymbifera CCM 8077 at highest concentration measured after 24 to 48 hrs by alamar blue dye based broth microdilution assay; format: functional, organism-based
# [14] = system: Trichophyton interdigitale; assay: Antifungal activity against Trichophyton interdigitale ATCC 9533 CCM 8377 at highest concentration measured after 72 to 120 hrs by alamar blue dye based broth microdilution assay; format: functional
# HepG2 = assay: Cytotoxicity against human HepG2 cells assessed as reduction in cell viability after 48 hrs by CellTiter 96 aqueous one solution assay; format: cell-based; conditions: HepG2, 48 h
# [15] = Cytotoxicity against human HepG2 cells assessed as cell viability at 30 uM after 48 hrs by CellTiter 96 aqueous one solution assay relative to control; format: cell-based; conditions: read-out: Activity
# How it was run: (§4)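 HepG2 (DMEM, 10% FBS, 1 mM pyruvate) or A431 (DMEM, 10% FBS) seeded 10,000 cells/well, 24 h at 37 °C, 5% CO2, then 30 µM compound for 48 h. MTS reagent 60 min, absorbance 490 nm, background subtracted; 0.1% DMSO vehicle = 100%, 10% SDS = 0% viability.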
# A-431 = assay: Cytotoxicity against human A431 cells assessed as reduction in cell viability after 48 hrs by CellTiter 96 aqueous one solution assay; format: cell-based; conditions: A-431, 48 h
# [16] = Cytotoxicity against human A431 cells assessed as cell viability at 30 uM after 48 hrs by CellTiter 96 aqueous one solution assay relative to control; format: cell-based, A-431; conditions: read-out: Activity; how it was run: as §4
SMILES,MIC99 [1] [µM],MIC99 [2] [µM],MIC99 (Mycobacterium avium [3]) [µM],MIC99 (Mycobacterium avium [4]) [µM],MIC99 (Mycobacterium kansasii [5]) [µM],MIC99 (Mycobacterium kansasii [6]) [µM],MIC99 (Mycobacterium kansasii [7]) [µM],MIC99 (Mycobacterium kansasii [8]) [µM],MIC99 (Mycobacterium kansasii [9]) [µM],MIC99 (Mycobacterium kansasii [10]) [µM],Activity (Staphylococcus aureus [11]),Activity (Staphylococcus aureus [12]),Activity [13],Activity (Enterococcus faecalis),Activity (Escherichia coli),Activity (Klebsiella pneumoniae),Activity (Serratia marcescens),Activity (Pseudomonas aeruginosa),Activity (Candida albicans),Activity (Pichia kudriavzevii),also measured
O=[N+]([O-])c1cc(CSc2nnc(-c3ccccc3)n2-c2ccc(Cl)c(Cl)c2)cc([N+](=O)[O-])c1,1,2,125,125,0.5,1,2,0.5,1,2,inactive,inactive,inactive,inactive,inactive,inactive,inactive,inactive,inactive,inactive,"Activity (Candida parapsilosis): inactive; Activity (Candida tropicalis): inactive; Activity (Aspergillus fumigatus): inactive; Activity (Aspergillus flavus): inactive; Activity (Lichtheimia corymbifera): inactive; Activity [14]: inactive; IC50 (HepG2): > 30 µM; viability at 48 h, 30 µM [15]: 134%; IC50 (A-431): > 30 µM; viability at 48 h, 30 µM [16]: 136%"
COc1ccc(CSc2nnc(-c3cc([N+](=O)[O-])cc([N+](=O)[O-])c3)n2C)cc1,0.25,0.5,16,16,1,2,4,2,2,2,inactive,inactive,inactive,inactive,inactive,inactive,inactive,inactive,inactive,inactive,"Activity (Candida parapsilosis): inactive; Activity (Candida tropicalis): inactive; Activity (Aspergillus fumigatus): inactive; Activity (Aspergillus flavus): inactive; Activity (Lichtheimia corymbifera): inactive; Activity [14]: inactive; IC50 (HepG2): > 30 µM; viability at 48 h, 30 µM [15]: 107%; IC50 (A-431): > 30 µM; viability at 48 h, 30 µM [16]: 104%"
CCCCCCn1c(SCc2ccccc2)nnc1-c1cc([N+](=O)[O-])cc([N+](=O)[O-])c1,1,1,250,250,1,1,1,1,1,1,inactive,inactive,inactive,inactive,inactive,inactive,inactive,inactive,inactive,inactive,"Activity (Candida parapsilosis): inactive; Activity (Candida tropicalis): inactive; Activity (Aspergillus fumigatus): inactive; Activity (Aspergillus flavus): inactive; Activity (Lichtheimia corymbifera): inactive; Activity [14]: inactive; IC50 (HepG2): > 30 µM; viability at 48 h, 30 µM [15]: 102%; IC50 (A-431): > 30 µM; viability at 48 h, 30 µM [16]: 98%"
O=[N+]([O-])c1cc(CSc2nnc(-c3ccc(O)cc3)n2Cc2ccccc2)cc([N+](=O)[O-])c1,16,16,250,250,8,16,16,8,16,16,inactive,inactive,inactive,inactive,inactive,inactive,inactive,inactive,inactive,inactive,Activity (Candida parapsilosis): inactive; Activity (Candida tropicalis): inactive; Activity (Aspergillus fumigatus): inactive; Activity (Aspergillus flavus): inactive; Activity (Lichtheimia corymbifera): inactive; Activity [14]: inactive
